Laboratory results published in ChEMBL document CHEMBL1649427, “Inactivation of the glycoside hydrolase NagZ attenuates antipseudomonal beta-lactam resistance in Pseudomonas aeruginosa” (Antimicrob Agents Chemother, 2009).
≈ marks a conversion by molar mass, not a printed value.

Assays:
Pseudomonas aeruginosa [1] = assay: Antimicrobial activity against Pseudomonas aeruginosa PAO1 harboring deltaampD::lox deltaampDh2::lox delta ampDh3::lox after 18 hrs by Etest; type: functional; conditions: PAO1, 18 h
How it was run: (§1)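 Etest strips on Mueller-Hinton agar plates, run per the manufacturer's recommendations; MICs determined in triplicate.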

Pseudomonas aeruginosa [2] = assay: Antimicrobial activity against Pseudomonas aeruginosa PAO1 harboring deltaampD::lox deltaampDh2::lox delta ampDh3::lox and wild type nagZ gene after 18 hrs by Etest; type: functional; conditions: PAO1, 18 h
How it was run: (§2)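 Etest strips on Mueller-Hinton agar supplemented with 75 μg/ml tetracycline to maintain the vector or complementation plasmid, run per the manufacturer's recommendations; triplicate determinations.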

Pseudomonas aeruginosa [3] = assay: Antimicrobial activity against nagZ gene-deficient Pseudomonas aeruginosa PAO1 after 18 hrs by broth microdilution method; type: functional; conditions: PAO1, 18 h
How it was run: (§3)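 CLSI broth microdilution in cation-adjusted Mueller-Hinton medium with serial β-lactam dilutions. Each well holds 200 μl broth inoculated with ~10⁴ cells from starter cultures at OD600 ~0.5. Plates shaken at 37°C for 18 h. The MIC is read as the lowest antibiotic concentration showing no growth. Triplicate determinations.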

Pseudomonas aeruginosa [4] = assay: Ratio of MIC for Pseudomonas aeruginosa PAO1 harboring deltaampD::lox deltaampDh2::lox deltaampDh3::lox to MIC for Pseudomonas aeruginosa PAO1 harboring deltaampD::lox deltaampDh2::lox deltaampDh3::lox deltanagZ::Gm
Pseudomonas aeruginosa [5] = assay: Antimicrobial activity against ampDDh3 gene-deficient Pseudomonas aeruginosa PAO1 after 18 hrs by broth microdilution method in presence of 0.5 mM nagZ inhibitor EtBuPUG; type: functional; conditions: PAO1, 18 h
How it was run: (§4)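 Wells are then inoculated with 100 μl culture and incubated 18 h at 37°C. The MIC is the lowest concentration with no growth. Triplicate determinations.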

Pseudomonas aeruginosa [6] = assay: Ratio of MIC for ampDh2 gene-deficient Pseudomonas aeruginosa PAO1 after 18 hrs by broth microdilution method in presence of 0.5 mM nagZ inhibitor EtBuPUG to MIC for ampDh2 gene-deficient Pseudomonas aeruginosa PAO1 in absence of nagZ inhibitor EtBuPUG; type: functional
How it was run: (§5)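 Broth microdilution in Mueller-Hinton broth. Serial β-lactam dilutions in 80 μl broth, plus 20 μl EtBuPUG (5 mM stock in H₂O) or 20 μl H₂O, then 100 μl culture grown to OD600 ~0.5. Plates incubated at 37°C for 18 h. MIC read as the antibiotic concentration in wells with no growth, with and without inhibitor. Triplicate.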

Pseudomonas aeruginosa [7] = assay: Antimicrobial activity against Pseudomonas aeruginosa PAO1 after 18 hrs by using 30 ug/disk by agar diffusion method in presence of 0.5 mM nagZ inhibitor EtBuPUG; type: functional
How it was run: (§6)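 Cultures grown in Mueller-Hinton broth at 37°C to OD600 ~0.5, pelleted, resuspended in 2 ml broth and streaked on Mueller-Hinton agar. […] Inhibition zone diameter measured after overnight incubation at 37°C. Triplicate determinations.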

Pseudomonas aeruginosa [8] = assay: Antimicrobial activity against Pseudomonas aeruginosa PAO1 harboring deltaampD::lox deltaampDh2::lox deltaampDh3::lox deltanagZ::Gm after 18 hrs by Etest; type: functional; conditions: PAO1, 18 h; how it was run: as §1
Pseudomonas aeruginosa [9] = assay: Antimicrobial activity against ampD gene-deficient Pseudomonas aeruginosa PAO1 after 18 hrs by broth microdilution method in absence of EtBuPUG; conditions: PAO1, 18 h
Pseudomonas aeruginosa [10] = assay: Antimicrobial activity against ampDh2 and ampDh3 gene-deficient Pseudomonas aeruginosa PAO1 after 18 hrs by broth microdilution method in presence of 0.5 mM nagZ inhibitor EtBuPUG; type: functional; conditions: PAO1, 18 h; how it was run: as §4
Pseudomonas aeruginosa [11] = assay: Antimicrobial activity against ampD gene-deficient Pseudomonas aeruginosa PAO1 after 18 hrs by broth microdilution method in presence of 0.5 mM nagZ inhibitor EtBuPUG; type: functional; conditions: PAO1, 18 h; how it was run: as §4
Pseudomonas aeruginosa [12] = assay: Antimicrobial activity against ampDh2 gene-deficient Pseudomonas aeruginosa PAO1 using 30 ug/disk by agar diffusion method in presence of 0.5 mM nagZ inhibitor EtBuPUG; type: functional; how it was run: as §6
Pseudomonas aeruginosa [13] = assay: Antimicrobial activity against ampDDh2 and ampDh3 gene-deficient Pseudomonas aeruginosa PAO1 after 18 hrs using […] by agar diffusion method in presence of 0.5 mM nagZ inhibitor EtBuPUG; type: functional
How it was run: (§7)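 Cultures grown in Mueller-Hinton broth at 37°C to OD600 ~0.5, pelleted, resuspended in 2 ml broth and streaked on Mueller-Hinton agar. Inhibition zone diameter measured after overnight incubation at 37°C. Triplicate determinations.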

Pseudomonas aeruginosa [14] = assay: Antimicrobial activity against Pseudomonas aeruginosa PAO1 harboring deltaampD::lox deltaampDh2::lox delta ampDh3::lox and plasmid pUCP27 after 18 hrs by Etest; type: functional; conditions: PAO1, 18 h; how it was run: as §2
Pseudomonas aeruginosa [15] = assay: Antimicrobial activity against ampDh2 and ampDh3 gene-deficient Pseudomonas aeruginosa PAO1 after 18 hrs by broth microdilution method; type: functional; conditions: PAO1, 18 h; how it was run: as §4
Pseudomonas aeruginosa [16] = assay: Antimicrobial activity against ampDh3 gene-deficient Pseudomonas aeruginosa PAO1 after 18 hrs by broth microdilution method in presence; type: functional; conditions: PAO1, 18 h; how it was run: as §4
Pseudomonas aeruginosa [17] = assay: Antimicrobial activity against ampDh2 gene-deficient Pseudomonas aeruginosa PAO1 after 18 hrs by broth microdilution method in presence of 0.5 mM nagZ inhibitor EtBuPUG; type: functional; conditions: PAO1, 18 h; how it was run: as §4
Pseudomonas aeruginosa [18] = assay: Antimicrobial activity against Pseudomonas aeruginosa PAO1 after 18 hrs by broth microdilution method; type: functional; conditions: PAO1, 18 h; how it was run: as §3
Pseudomonas aeruginosa [19] = assay: Antimicrobial activity against ampDDh2 gene-deficient Pseudomonas aeruginosa PAO1 after 18 hrs by broth microdilution method in presence; type: functional; conditions: PAO1, 18 h; how it was run: as §4
Pseudomonas aeruginosa [20] = assay: Antimicrobial activity against ampDh3 gene-deficient Pseudomonas aeruginosa PAO1 after 18 hrs by broth microdilution method in presence of 0.5 mM nagZ inhibitor EtBuPUG; type: functional; conditions: PAO1, 18 h; how it was run: as §4
Pseudomonas aeruginosa [21] = assay: Antimicrobial activity against ampDDh2 and ampDh3 gene-deficient Pseudomonas aeruginosa PAO1 after 18 hrs by broth microdilution method in presence of 0.5 mM nagZ inhibitor EtBuPUG; type: functional; conditions: PAO1, 18 h; how it was run: as §4
Pseudomonas aeruginosa [22] = assay: Ratio of MIC for ampD gene-deficient Pseudomonas aeruginosa PAO1 after 18 hrs by broth microdilution method presence of 0.5 mM nagZ inhibitor EtBuPUG to MIC for […] gene-deficient Pseudomonas aeruginosa PAO1 in absence of nagZ inhibitor EtBuPUG; type: functional; how it was run: as §5
Pseudomonas aeruginosa [23] = assay: Antimicrobial activity against ampDDh2 gene-deficient Pseudomonas aeruginosa PAO1 after 18 hrs by broth microdilution method in presence of 0.5 mM nagZ inhibitor EtBuPUG; type: functional; conditions: PAO1, 18 h; how it was run: as §4
Pseudomonas aeruginosa [24] = assay: Antimicrobial activity against ampDDh3 gene-deficient Pseudomonas aeruginosa PAO1 after 18 hrs by broth microdilution method in presence; type: functional; conditions: PAO1, 18 h; how it was run: as §4
Pseudomonas aeruginosa [25] = assay: Antimicrobial activity against Pseudomonas aeruginosa PAO1 after 18 hrs by broth microdilution method in presence of 0.5 mM nagZ inhibitor EtBuPUG; type: functional; conditions: PAO1, 18 h; how it was run: as §4
Pseudomonas aeruginosa [26] = assay: Antimicrobial activity against Pseudomonas aeruginosa PAO1 after 18 hrs by using 30 ug/disk by agar diffusion method; type: functional; how it was run: as §7
Pseudomonas aeruginosa [27] = assay: Antimicrobial activity against ampDDh2 and ampDh3 gene-deficient Pseudomonas aeruginosa PAO1 after 18 hrs using […] by agar diffusion method; type: functional; how it was run: as §6
Pseudomonas aeruginosa [28] = assay: Antimicrobial activity against ampDh2 gene-deficient Pseudomonas aeruginosa PAO1 using 30 ug/disk by agar diffusion method; type: functional; how it was run: as §7
Pseudomonas aeruginosa [29] = assay: Antimicrobial activity against ampDh2 gene-deficient Pseudomonas aeruginosa PAO1 after 18 hrs by broth microdilution method in absence of EtBuPUG; conditions: PAO1, 18 h
Pseudomonas aeruginosa [30] = assay: Ratio of MIC for ampDh3 gene-deficient Pseudomonas aeruginosa PAO1 after 18 hrs by broth microdilution method presence of 0.5 mM nagZ inhibitor EtBuPUG to MIC for ampDh3 gene-deficient Pseudomonas aeruginosa PAO1 in absence of nagZ inhibitor EtBuPUG; type: functional; how it was run: as §5
Pseudomonas aeruginosa [31] = assay: Ratio of MIC for Pseudomonas aeruginosa PAO1 harboring deltaampD::lox deltaampDh2::lox deltaampDh3::lox deltanagZ::Gm in presence of beta-lactamase inhibitor Tazobactam to MIC for nagZ gene-deficient Pseudomonas aeruginosa PAO1 in presence of beta-lactamase inhibitor Tazobactam; type: functional
Pseudomonas aeruginosa [32] = assay: Antimicrobial activity against nagZ gene-deficient Pseudomonas aeruginosa PAO1 after 18 hrs by Etest; type: functional; conditions: PAO1, 18 h
How it was run: (§8)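 Strains are P. aeruginosa PAO1 and its insertional nagZ-inactivated derivative. MICs were read from Etest strips on Mueller-Hinton agar, following the manufacturer's recommendations. Each determination was done in triplicate.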

Pseudomonas aeruginosa [33] = assay: Antimicrobial activity against Pseudomonas aeruginosa PAO1 after 18 hrs by Etest; type: functional; conditions: PAO1, 18 h; how it was run: as §8
Pseudomonas aeruginosa [34] = assay: Antimicrobial activity against Pseudomonas aeruginosa PAO1 after 18 hrs by Etest in presence of beta-lactamase inhibitor Tazobactam; type: functional; conditions: PAO1, 18 h; how it was run: as §8
Pseudomonas aeruginosa [35] = assay: Antimicrobial activity against Pseudomonas aeruginosa PAO1 harboring deltaampD::lox deltaampDh2::lox deltaampDh3::lox deltanagZ::Gm after 18 hrs by Etest in presence of beta-lactamase inhibitor Tazobactam; type: functional; conditions: PAO1, 18 h
Pseudomonas aeruginosa [36] = assay: Antimicrobial activity against Pseudomonas aeruginosa PAO1 harboring deltaampD::lox deltaampDh2::lox delta ampDh3::lox after 18 hrs by Etest in presence of beta-lactamase inhibitor Tazobactam; type: functional; conditions: PAO1, 18 h
Pseudomonas aeruginosa [37] = assay: Antimicrobial activity against nagZ gene-deficient Pseudomonas aeruginosa PAO1 after 18 hrs by Etest in presence of beta-lactamase inhibitor Tazobactam; type: functional; conditions: PAO1, 18 h; how it was run: as §8

SMILES: CC(C)(O/N=C(\C(=O)N[C@@H]1C(=O)N2C(C(=O)[O-])=C(C[n+]3ccccc3)CS[C@H]12)c1csc(N)n1)C(=O)O [CEFTAZIDIME]
- MIC (Pseudomonas aeruginosa [1]): 48 µg/mL (≈ 87.8 µM)
- MIC (Pseudomonas aeruginosa [2]): 48 µg/mL (≈ 87.8 µM)
- MIC (Pseudomonas aeruginosa [3]): 0.5 µg/mL (≈ 0.915 µM)
- Ratio (Pseudomonas aeruginosa [4]): 4
- MIC (Pseudomonas aeruginosa [5]): 48 µg/mL
- Ratio (Pseudomonas aeruginosa [6]): 4
- inhibition zone (IZ) (Pseudomonas aeruginosa [7]): 13.1 mm
- MIC (Pseudomonas aeruginosa [8]): 12 µg/mL (≈ 22 µM)
- MIC (Pseudomonas aeruginosa [9]): 8 µg/mL (≈ 14.6 µM)
- MIC (Pseudomonas aeruginosa [10]): 0.75 µg/mL
- MIC (Pseudomonas aeruginosa [11]): 4 µg/mL
- inhibition zone (IZ) (Pseudomonas aeruginosa [12]): 12.3 mm
- inhibition zone (IZ) (Pseudomonas aeruginosa [13]): 9.5 mm
- MIC (Pseudomonas aeruginosa [14]): 12 µg/mL (≈ 22 µM)
- MIC (Pseudomonas aeruginosa [15]): 0.75 µg/mL (≈ 1.37 µM)
- MIC (Pseudomonas aeruginosa [16]): 1 µg/mL (≈ 1.83 µM)
- MIC (Pseudomonas aeruginosa [17]): 0.19 µg/mL
- MIC (Pseudomonas aeruginosa [18]): 1 µg/mL (≈ 1.83 µM)
- MIC (Pseudomonas aeruginosa [19]): 12 µg/mL (≈ 22 µM)
- MIC (Pseudomonas aeruginosa [20]): 0.5 µg/mL
- MIC (Pseudomonas aeruginosa [21]): 48 µg/mL
- Ratio (Pseudomonas aeruginosa [22]): 2
- MIC (Pseudomonas aeruginosa [23]): 6 µg/mL
- MIC (Pseudomonas aeruginosa [24]): 48 µg/mL (≈ 87.8 µM)
- MIC (Pseudomonas aeruginosa [25]): 0.5 µg/mL
- inhibition zone (IZ) (Pseudomonas aeruginosa [26]): 11.4 mm
- inhibition zone (IZ) (Pseudomonas aeruginosa [27]): 9.2 mm
- inhibition zone (IZ) (Pseudomonas aeruginosa [28]): 10.1 mm
- MIC (Pseudomonas aeruginosa [29]): 0.75 µg/mL (≈ 1.37 µM)
- Ratio (Pseudomonas aeruginosa [30]): 2

SMILES: CCN1CCN(C(=O)N[C@@H](C(=O)N[C@@H]2C(=O)N3[C@@H]2SC(C)(C)[C@@H]3C(=O)O)c2ccccc2)C(=O)C1=O [PIPERACILLIN]
- MIC (Pseudomonas aeruginosa [1]): > 256 µg/mL
- Ratio (Pseudomonas aeruginosa [31]): 10
- MIC (Pseudomonas aeruginosa [32]): 1 µg/mL (≈ 1.93 µM)
- MIC (Pseudomonas aeruginosa [33]): 1 µg/mL (≈ 1.93 µM)
- MIC (Pseudomonas aeruginosa [34]): 1 µg/mL
- MIC (Pseudomonas aeruginosa [8]): 24 µg/mL (≈ 46.4 µM)
- MIC (Pseudomonas aeruginosa [35]): 16 µg/mL
- MIC (Pseudomonas aeruginosa [36]): ≥ 256 µg/mL
- MIC (Pseudomonas aeruginosa [37]): 1.5 µg/mL
